Drawing on ChEMBL document CHEMBL1944603, “An efficient synthesis of highly functionalized novel chromeno[4,3-b]pyrroles and indolizino[6,7-b]indoles as potent antimicrobial and antioxidant agents” (2012), this text covers inhibition zone (IZ), MIC and Activity for 2 compounds.

By MIC is commonly meant the smallest concentration in the dilution series that meets the test's criterion for growth inhibition.

Structures are written as SMILES. ≈ marks a conversion by molar mass, not a printed value.

The test system of one assay is Staphylococcus aureus. Briefly: Antimicrobial activity against Staphylococcus aureus at 75 ug/ml by agar diffusion assay. Type of assay: functional. Put shortly: (§1)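 Agar diffusion assay in duplicate against the human bacterial pathogens; tetracycline as reference control.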
Compound `COC(=O)[C@]12Cc3c([nH]c4ccccc34)[C@@H](c3ccc(Cl)cc3)N1[C@@H]1c3ccccc3OC[C@@H]1C2` displayed an inhibition zone (IZ) of 24 mm.
With `COC(=O)[C@@]1(Cc2c[nH]c3ccccc23)C[C@H]2COc3ccccc3[C@H]2N1`, the inhibition zone (IZ) came out at 20 mm.

The subject of another assay is Staphylococcus aureus. Briefly: Antimicrobial activity against Staphylococcus aureus at 50 ug/ml by agar diffusion assay. In kind it is functional. Summed up: as §1
(A growth-free zone around the sample is the usual read-out of agar diffusion tests.)
`COC(=O)[C@]12Cc3c([nH]c4ccccc34)[C@@H](c3ccc(Cl)cc3)N1[C@@H]1c3ccccc3OC[C@@H]1C2` gave an inhibition zone (IZ) of 21 mm.
Still for that read-out and setting: under `COC(=O)[C@@]1(Cc2c[nH]c3ccccc23)C[C@H]2COc3ccccc3[C@H]2N1` stands 15 mm.

In another assay the test system is Pseudomonas aeruginosa. The experiment in a line: Antimicrobial activity against Pseudomonas aeruginosa at 25 ug/ml by agar diffusion assay. In kind it is functional. Summed up: as §1
For `COC(=O)[C@]12Cc3c([nH]c4ccccc34)[C@@H](c3ccc(Cl)cc3)N1[C@@H]1c3ccccc3OC[C@@H]1C2`, the inhibition zone (IZ) stood at 16 mm.
Regarding `COC(=O)[C@@]1(Cc2c[nH]c3ccccc23)C[C@H]2COc3ccccc3[C@H]2N1`, the inhibition zone (IZ) is 10 mm.

The next assay has as its system Klebsiella pneumoniae. Briefly: Antimicrobial activity against Klebsiella pneumoniae at 100 ug/ml by agar diffusion assay. Type of assay: functional. Summed up: as §1
The compound `COC(=O)[C@]12Cc3c([nH]c4ccccc34)[C@@H](c3ccc(Cl)cc3)N1[C@@H]1c3ccccc3OC[C@@H]1C2` showed an inhibition zone (IZ) of 30 mm.
The compound `COC(=O)[C@@]1(Cc2c[nH]c3ccccc23)C[C@H]2COc3ccccc3[C@H]2N1` yielded an inhibition zone (IZ) of 23 mm.

Another assay deals with Pseudomonas aeruginosa. Briefly: Antimicrobial activity against Pseudomonas aeruginosa at 75 ug/ml by agar diffusion assay. In kind it is functional. Put shortly: as §1
Turning to `COC(=O)[C@]12Cc3c([nH]c4ccccc34)[C@@H](c3ccc(Cl)cc3)N1[C@@H]1c3ccccc3OC[C@@H]1C2`, the inhibition zone (IZ) is 25 mm.
Still for that read-out and setting: in the case of `COC(=O)[C@@]1(Cc2c[nH]c3ccccc23)C[C@H]2COc3ccccc3[C@H]2N1` it was 21 mm.

The next assay concerns Bacillus subtilis. Briefly: Antimicrobial activity against Bacillus subtilis at 100 ug/ml by agar diffusion assay. Type of assay: functional. Summed up: as §1
Compound `COC(=O)[C@]12Cc3c([nH]c4ccccc34)[C@@H](c3ccc(Cl)cc3)N1[C@@H]1c3ccccc3OC[C@@H]1C2` gave an inhibition zone (IZ) of 36 mm.
The same measure, in the same setting: under `COC(=O)[C@@]1(Cc2c[nH]c3ccccc23)C[C@H]2COc3ccccc3[C@H]2N1` stands 26 mm.

In another assay the test system is Staphylococcus aureus. The experiment in a line: Antimicrobial activity against Staphylococcus aureus at 100 ug/ml by agar diffusion assay. In kind it is functional. Put shortly:
as §1
Compound `COC(=O)[C@]12Cc3c([nH]c4ccccc34)[C@@H](c3ccc(Cl)cc3)N1[C@@H]1c3ccccc3OC[C@@H]1C2` yielded an inhibition zone (IZ) of 29 mm.
Compound `COC(=O)[C@@]1(Cc2c[nH]c3ccccc23)C[C@H]2COc3ccccc3[C@H]2N1` returned an inhibition zone (IZ) of 23 mm.

In a further assay the test system is Staphylococcus aureus. The experiment in a line: Antimicrobial activity against Staphylococcus aureus at 25 ug/ml by agar diffusion assay. Type of assay: functional. Summed up: as §1
`COC(=O)[C@]12Cc3c([nH]c4ccccc34)[C@@H](c3ccc(Cl)cc3)N1[C@@H]1c3ccccc3OC[C@@H]1C2` yielded an inhibition zone (IZ) of 20 mm.
The compound `COC(=O)[C@@]1(Cc2c[nH]c3ccccc23)C[C@H]2COc3ccccc3[C@H]2N1` gave an inhibition zone (IZ) of 10 mm.

Another assay deals with Pseudomonas aeruginosa. The experiment in a line: Antimicrobial activity against Pseudomonas aeruginosa at 100 ug/ml by agar diffusion assay. Type of assay: functional. Put shortly:
as §1
Take `COC(=O)[C@]12Cc3c([nH]c4ccccc34)[C@@H](c3ccc(Cl)cc3)N1[C@@H]1c3ccccc3OC[C@@H]1C2`: the inhibition zone (IZ) is 36 mm.
Same read-out and setting: in the case of `COC(=O)[C@@]1(Cc2c[nH]c3ccccc23)C[C@H]2COc3ccccc3[C@H]2N1` it was 23 mm.

Another assay concerns Macrophomina phaseolina. The experiment in a line: Antifungal activity against Macrophomina phaseolina. Type of assay: functional. Summed up:
(§2)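 Agar diffusion assay in duplicate against the plant fungal pathogens; read-out as minimum inhibitory concentration (MIC); carbendazim as reference control.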
Turning to `COC(=O)[C@]12Cc3c([nH]c4ccccc34)[C@@H](c3ccc(Cl)cc3)N1[C@@H]1c3ccccc3OC[C@@H]1C2`, inhibition of growth (MIC) required 20 µg/mL (≈ 41.2 µM).
Same read-out and setting: under `COC(=O)[C@@]1(Cc2c[nH]c3ccccc23)C[C@H]2COc3ccccc3[C@H]2N1` stands 60 µg/mL (≈ 166 µM).

The next assay concerns Radical scavenging activity. The experiment in a line: Antioxidant activity assessed as DPPH free radical scavenging activity at 50 ug by spectrophotometer. In kind it is functional. Put shortly: (§3)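 DPPH radical scavenging measured spectrophotometrically by Blois's method at 50, 500 and 1000 µg. Absorbance read at 517 nm. Percent scavenging is the absorbance decrease at 517 nm relative to the absorbance of DPPH solution without test compound. L-ascorbic acid as standard.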
For orientation: The DPPH test is a chemical assay of radical scavenging.
On to `COC(=O)[C@]12Cc3c([nH]c4ccccc34)[C@@H](c3ccc(Cl)cc3)N1[C@@H]1c3ccccc3OC[C@@H]1C2`, for which the Activity was 21%.
For `COC(=O)[C@@]1(Cc2c[nH]c3ccccc23)C[C@H]2COc3ccccc3[C@H]2N1`, the Activity amounted to 29%.

For the next assay, the system named is Pseudomonas aeruginosa. The experiment in a line: Antimicrobial activity against Pseudomonas aeruginosa at 50 ug/ml by agar diffusion assay. Type of assay: functional. Summed up: as §1
For the compound `COC(=O)[C@]12Cc3c([nH]c4ccccc34)[C@@H](c3ccc(Cl)cc3)N1[C@@H]1c3ccccc3OC[C@@H]1C2`, the inhibition zone (IZ) turned out to be 22 mm.
`COC(=O)[C@@]1(Cc2c[nH]c3ccccc23)C[C@H]2COc3ccccc3[C@H]2N1` showed an inhibition zone (IZ) of 15 mm.

The subject of the next assay is Bacillus subtilis. The experiment in a line: Antimicrobial activity against Bacillus subtilis at 50 ug/ml by agar diffusion assay. Type of assay: functional. Summed up: as §1
`COC(=O)[C@]12Cc3c([nH]c4ccccc34)[C@@H](c3ccc(Cl)cc3)N1[C@@H]1c3ccccc3OC[C@@H]1C2` gave an inhibition zone (IZ) of 21 mm.
On to `COC(=O)[C@@]1(Cc2c[nH]c3ccccc23)C[C@H]2COc3ccccc3[C@H]2N1`, for which the inhibition zone (IZ) came to 15 mm.

A further assay concerns Radical scavenging activity. Briefly: Antioxidant activity assessed as DPPH free radical scavenging activity at 1000 ug by spectrophotometer. Type of assay: functional. Summed up: as §3
On to `COC(=O)[C@]12Cc3c([nH]c4ccccc34)[C@@H](c3ccc(Cl)cc3)N1[C@@H]1c3ccccc3OC[C@@H]1C2`, for which the Activity was 68%.
Same read-out and setting: under `COC(=O)[C@@]1(Cc2c[nH]c3ccccc23)C[C@H]2COc3ccccc3[C@H]2N1` stands 64%.

The test system of the next assay is Fusarium oxysporum. Briefly: Antifungal activity against Fusarium oxysporum. In kind it is functional. Summed up: as §2
`COC(=O)[C@]12Cc3c([nH]c4ccccc34)[C@@H](c3ccc(Cl)cc3)N1[C@@H]1c3ccccc3OC[C@@H]1C2` registered an MIC of 70 µg/mL (≈ 144 µM).
The same measure, in the same setting: in the case of `COC(=O)[C@@]1(Cc2c[nH]c3ccccc23)C[C@H]2COc3ccccc3[C@H]2N1` it was 75 µg/mL (≈ 207 µM).

For a further assay, the system named is Radical scavenging activity. Briefly: Antioxidant activity assessed as DPPH free radical scavenging activity at 500 ug by spectrophotometer. Type of assay: functional. Put shortly:
as §3
As for `COC(=O)[C@]12Cc3c([nH]c4ccccc34)[C@@H](c3ccc(Cl)cc3)N1[C@@H]1c3ccccc3OC[C@@H]1C2`, the Activity worked out at 43%.
Still for that read-out and setting: in the case of `COC(=O)[C@@]1(Cc2c[nH]c3ccccc23)C[C@H]2COc3ccccc3[C@H]2N1` it was 51%.

For another assay, the system named is Bacillus subtilis. Briefly: Antimicrobial activity against Bacillus subtilis at 75 ug/ml by agar diffusion assay. In kind it is functional. Summed up:
as §1
For `COC(=O)[C@]12Cc3c([nH]c4ccccc34)[C@@H](c3ccc(Cl)cc3)N1[C@@H]1c3ccccc3OC[C@@H]1C2`, the inhibition zone (IZ) turned out to be 26 mm.
The same measure, in the same setting: in the case of `COC(=O)[C@@]1(Cc2c[nH]c3ccccc23)C[C@H]2COc3ccccc3[C@H]2N1` it was 20 mm.

The test system of a further assay is Klebsiella pneumoniae. The experiment in a line: Antimicrobial activity against Klebsiella pneumoniae at 25 ug/ml by agar diffusion assay. In kind it is functional. Summed up: as §1
In turn, `COC(=O)[C@]12Cc3c([nH]c4ccccc34)[C@@H](c3ccc(Cl)cc3)N1[C@@H]1c3ccccc3OC[C@@H]1C2` displayed an inhibition zone (IZ) of 16 mm.
The same measure, in the same setting: under `COC(=O)[C@@]1(Cc2c[nH]c3ccccc23)C[C@H]2COc3ccccc3[C@H]2N1` stands 11 mm.

In a further assay the test system is Bacillus subtilis. The experiment in a line: Antimicrobial activity against Bacillus subtilis at 25 ug/ml by agar diffusion assay. Type of assay: functional. Put shortly: as §1
For `COC(=O)[C@]12Cc3c([nH]c4ccccc34)[C@@H](c3ccc(Cl)cc3)N1[C@@H]1c3ccccc3OC[C@@H]1C2`, the inhibition zone (IZ) turned out to be 13.5 mm.
`COC(=O)[C@@]1(Cc2c[nH]c3ccccc23)C[C@H]2COc3ccccc3[C@H]2N1` came in with an inhibition zone (IZ) of 11 mm.

The next assay concerns Klebsiella pneumoniae. Briefly: Antimicrobial activity against Klebsiella pneumoniae at 50 ug/ml by agar diffusion assay. In kind it is functional. Put shortly: as §1
For `COC(=O)[C@]12Cc3c([nH]c4ccccc34)[C@@H](c3ccc(Cl)cc3)N1[C@@H]1c3ccccc3OC[C@@H]1C2`, the inhibition zone (IZ) was found to be 20 mm.
Still for that read-out and setting: under `COC(=O)[C@@]1(Cc2c[nH]c3ccccc23)C[C@H]2COc3ccccc3[C@H]2N1` stands 15 mm.

The next assay relates to Klebsiella pneumoniae. Briefly: Antimicrobial activity against Klebsiella pneumoniae at 75 ug/ml by agar diffusion assay. In kind it is functional. Put shortly: as §1
In the case of `COC(=O)[C@]12Cc3c([nH]c4ccccc34)[C@@H](c3ccc(Cl)cc3)N1[C@@H]1c3ccccc3OC[C@@H]1C2`, the inhibition zone (IZ) stood at 25 mm.
Same read-out and setting: in the case of `COC(=O)[C@@]1(Cc2c[nH]c3ccccc23)C[C@H]2COc3ccccc3[C@H]2N1` it was 21 mm.
